Test results published in article PMC5679012 (Chemistry (Weinheim an der Bergstrasse, Germany), 2017).

Assay: CO release kinetics by increase of fluorescence intensity in DMSO/PBS
Assay type: physicochemical
Conditions: fluorescence increase (450 nm); 100 μM; DMSO/PBS (pH = 7.4) 4:1, 37 °C
Procedure, shortened: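 Test compounds of scaffolds I and II were dissolved in DMSO/PBS (pH 7.4, 4:1) at 100 μM final and held at 37 °C. CO release was tracked as the rise in fluorescence intensity at 450 nm, read at successive time points. Each experiment was repeated three times independently.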

C#CC(C)(C)NC(=O)C1=C2C(=C(c3ccccc3)C1=O)c1cccc3cccc2c13 [BW-CO-111]
k, CO release rate: 3.31 ± 0.28 h⁻¹ | t1/2, half-life for CO release: ~12 min
